Experimental data published in ChEMBL document CHEMBL3407498, “Design, synthesis and 3D-QSAR studies of novel 1,4-dihydropyridines as TGFβ/Smad inhibitors” (Eur J Med Chem, 2015).

How the values were obtained:
[1] = Inhibition of TGFbeta/Smad in TGFbeta-2/activin A-stimulated HEK293 cells preincubated for 2 hrs before stimulation measured after 20 to 22 hrs by firefly/renilla luciferase reporter assay; format: cell-based; conditions: Homo sapiens
Procedure, shortened: (§1)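 HEK293T cells co-transfected with SBE-4 firefly luciferase and TK-driven renilla luciferase plasmids, replated after 12-14 h, rested 2 h, then given compound, DMSO and TGFβ-2 or Activin A (10 ng/mL). Firefly and renilla signals read after 20-22 h by dual luciferase kit. Triplicate wells; data normalized to DMSO (0% inhibition), mean ± SD of 2-4 independent experiments.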

HEK293 = assay: Inhibition of TGFbeta/Smad in TGFbeta-2/activin A-stimulated HEK293 cells preincubated at 2.5 uM for 2 hrs before stimulation measured after 20 to 22 hrs by firefly/renilla luciferase reporter assay; format: cell-based; conditions: Homo sapiens; procedure, shortened: as §1

SMILES	IC50 [1] [nM]	inhibition (HEK293) [%]
CCOC(=O)C1=C(C)NC2=C(C(=O)CC(C)(C)C2)C1c1ccc(-c2ccc(Cl)cc2)cc1 (stereo not drawn)	760	91
CCOC(=O)C1=C(C(=O)O)NC2=C(C(=O)CC(C)(C)C2)C1c1ccc(-c2ccccc2)cc1 (stereo not drawn)		0
CCOC(=O)C1=C(C)NC2=C(C(=O)CC(C)(C)C2)C1c1ccc(-c2ccccc2)cc1 (stereo not drawn)	850	83
CCOC(=O)C1=C(C)NC2=C(C(=O)CC(C)(C)C2)C1c1cc(OC)c(OC)c(OC)c1 (stereo not drawn)		5
CC1(C)CC(=O)C2=C(C1)NC1=C(C(=O)c3ccccc31)C2c1ccccc1 (stereo not drawn)		11
COC(=O)C1=C(C(=O)OC)C(c2ccc(-c3ccccc3)cc2)C2=C(CC(C)(C)CC2=O)N1 (stereo not drawn)	2010	46
C#Cc1ccc(C2C(C(=O)OCC)=C(C)NC3=C2C(=O)CC(C)(C)C3)cc1 (stereo not drawn)	1710	59
CCOC(=O)C1=C(N)NC2=C(C(=O)CC(C)(C)C2)C1c1ccc(C(C)(C)C)cc1 (stereo not drawn)	510	89
CCOC(=O)C1=C(C)NC2=C(C(=O)CC(C)(C)C2)C1c1ccc(-c2ccc(OC(F)(F)F)cc2)cc1 (stereo not drawn)	480	95
CCN(CC)CCN1C2=C(C(=O)CC(C)(C)C2)C(c2ccccc2)C2=C1CC(C)(C)CC2=O		12
COC(=O)C1=C(C)NC2=C(C(=O)CC(C)C2)C1c1ccc(-c2ccccc2)cc1 (stereo not drawn)		21
CCOC(=O)C1=C(C)NC2=C(C(=O)CC(C)(C)C2)C1c1ccc(O)c(OC)c1 (stereo not drawn)		8
CCCOCCOC(=O)C1=C(C)NC2=C(C(=O)CC(C)(C)C2)C1c1ccc(-c2ccccc2)cc1 (stereo not drawn)		0
CC1=C(C(=O)OC2CCCC2)C(c2ccc(-c3ccccc3)cc2)C2=C(CC(C)(C)CC2=O)N1 (stereo not drawn)	1110	77
CCOC(=O)C1=C(C)NC2=C(C(=O)CC(C)(C)C2)C1c1ccc(-c2ccc(OC)cc2)cc1 (stereo not drawn)	420	93
CCOC(=O)C1=C(C)NC2=C(C(=O)CC(C)(C)C2)C1c1ccc(C(C)(C)C)cc1 (stereo not drawn)		90
CCN1CC2=C(C1=O)C(c1ccc(-c3ccccc3)cc1)C1=C(CC(C)(C)CC1=O)N2 (stereo not drawn)	5030	25
CCOC(=O)C1=C(C)NC2=C(C(=O)CC(C)(C)C2)C1c1ccc(-c2ccc(N(C)C)cc2)cc1 (stereo not drawn)	330	95
CCOC(=O)C1=C(C)NC2=C(C(=O)CC(C)(C)C2)C1c1ccc(-c2ccc(F)cc2)cc1 (stereo not drawn)	1230	74
CCOC(=O)C1=C(C)NC2=C(C(=O)CC(C)(C)C2)C1c1ccc(-c2ccc(C(F)(F)F)cc2)cc1 (stereo not drawn)	970	88
CC1(C)CC(=O)C2=C(C1)NC1=C(C(=O)CC(C)(C)C1)C2c1ccccc1		21
CC1(C)CC(=O)C2=C(C1)NC1=C(C(=O)c3ccccc31)C2c1ccc(-c2ccccc2)cc1 (stereo not drawn)	1260	70
CCOC(=O)C1=C(C)NC2=C(C(=O)CC(C)(C)C2)C1c1ccc(-c2ccc(C)cc2)cc1 (stereo not drawn)	350	94
CCC(=O)C1=C(CC)NC2=C(C(=O)CC(C)(C)C2)C1c1ccc(-c2ccccc2)cc1 (stereo not drawn)	1630	62
CCOC(=O)C1=C(C)NC2=C(C(=O)NCC2)C1c1ccc(-c2ccccc2)cc1 (stereo not drawn)		21
CC1=C(C(=O)NCc2ccccc2)C(c2ccc(-c3ccccc3)cc2)C2=C(CC(C)(C)CC2=O)N1 (stereo not drawn)	5190	32
CCCCC(=O)C1=C(C)NC2=C(C(=O)CC(C)(C)C2)C1c1ccc(-c2ccccc2)cc1 (stereo not drawn)	560	80

SMILES	IC50 [1] [nM]	inhibition (HEK293) [%]
CCOC(=O)C1=C(C(=O)OCC)C(c2ccc(-c3ccccc3)cc2)C2=C(CC(C)(C)CC2=O)N1 (stereo not drawn)	1800	56
CCOCCOC(=O)C1=C(C)NC(C)=C(C(=O)OCCOCC)C1c1ccccc1OC(F)(F)F		4
CCOC(=O)C1=C(C)NC2=C(C(=O)CC(C)(C)C2)C1c1ccc(-c2ccncc2)cc1 (stereo not drawn)	6140	27
CCCCCCCCCCCCOC(=O)C1=C(C)NC2=C(C(=O)CC(C)(C)C2)C1c1ccc(-c2ccccc2)cc1 (stereo not drawn)		0
CC1=C(C(=O)OC(C)(C)C)C(c2ccc(-c3ccccc3)cc2)C2=C(CC(C)(C)CC2=O)N1 (stereo not drawn)	670	84
CCCC(=O)C1=C(C)NC2=C(C(=O)CC(C)(C)C2)C1c1ccc(-c2ccccc2)cc1 (stereo not drawn)	500	84
CC1(C)CC(=O)C2=C(C1)NC1=C(C(=O)NC1)C2c1ccc(-c2ccccc2)cc1 (stereo not drawn)		28
CCNC(=O)C1=C(C)NC2=C(C(=O)CC(C)(C)C2)C1c1ccc(-c2ccccc2)cc1 (stereo not drawn)		31
CCOC(=O)C1=C(C)NC2=C(C(=O)CC(C)(C)C2)C1c1ccccc1 (stereo not drawn)		2
CCOC(=O)C1=C(N)NC2=C(C(=O)CC(C)(C)C2)C1c1ccc(-c2ccccc2)cc1 (stereo not drawn)	1330	61
CC1=C(C(=O)OCC(C)C)C(c2ccc(-c3ccccc3)cc2)C2=C(CC(C)(C)CC2=O)N1 (stereo not drawn)	420	
CCOC(=O)C1=C(C)NC2=C(C(=O)CC(C)(C)C2)C1c1ccc(-c2ccc(O)cc2)cc1 (stereo not drawn)	730	74
CCOC(=O)C1=C(COC)NC2=C(C(=O)CC(C)(C)C2)C1c1ccc(-c2ccccc2)cc1 (stereo not drawn)	1890	78
CCOC(=O)C1=C(C)NC2=C(C(=O)CC(C)(C)C2)C1c1ccc(-c2ccc(S(C)(=O)=O)cc2)cc1 (stereo not drawn)	2760	44
CC1=C(C(=O)OC(C)C)C(c2ccc(-c3ccccc3)cc2)C2=C(CC(C)(C)CC2=O)N1 (stereo not drawn)	660	85
CC1(C)CC(=O)C2=C(C1)NC1=C(C(=O)N(Cc3ccccc3)C1)C2c1ccc(-c2ccccc2)cc1 (stereo not drawn)	870	82
CCOC(=O)C1=C(C)NC2=C(C(=O)CC(C)(C)C2)C1c1ccc(-c2ccc(C#N)cc2)cc1 (stereo not drawn)	1790	52
CCOC(=O)C1=C(C)NC2=C(C(=O)CC(C)(C)C2)C1c1ccc(-c2ccc(Br)cc2)cc1 (stereo not drawn)	460	94
CC1=C(C#N)C(c2ccc(-c3ccccc3)cc2)C2=C(CC(C)(C)CC2=O)N1 (stereo not drawn)	2950	44
CCNCC1=C(C(=O)OCC)C(c2ccc(-c3ccccc3)cc2)C2=C(CC(C)(C)CC2=O)N1 (stereo not drawn)	3440	64
CCCOC(=O)C1=C(C)NC2=C(C(=O)CC(C)(C)C2)C1c1ccc(-c2ccccc2)cc1 (stereo not drawn)	490	93
C=CCOC(=O)C1=C(C)NC2=C(C(=O)CC(C)(C)C2)C1c1ccc(-c2ccccc2)cc1 (stereo not drawn)	620	91
COC(=O)C1=C(C(=O)O)NC2=C(C(=O)CC(C)(C)C2)C1c1ccc(-c2ccccc2)cc1 (stereo not drawn)		4
CC1(C)CC(=O)C2=C(C1)NC1=C(C(=O)OC1)C2c1ccc(-c2ccccc2)cc1 (stereo not drawn)	4300	37
CCCNCC1=C(C(=O)OCC)C(c2ccc(-c3ccccc3)cc2)C2=C(CC(C)(C)CC2=O)N1 (stereo not drawn)	1600	57
CCOC(=O)C1=C(C)NC2=C(C(=O)CC(C)(C)C2)C1c1ccccc1OC(F)(F)F (stereo not drawn)		9
